An excerpt weighted towards active compounds, which were near 5.8% of everything screened.
WT yeast gro inh = growth inhibition of WT strain, primary screen, mitochondrial fusion inhibitor project, WT and mutant strains, chemical genetic; mitochondrial fusion phenotypic screen; inhibition, % at 10 µM; 190,000 tested, 2.1% active; in the data active = inhibition above about 58%; tested in S. cerevisiae
Cl transport mod = KCC2 cotransporter modulators, thallium flux, primary screen, cell-based, HEK293 KCC2, FluoZin-2 fluorescence, MLSMR. Solute carrier family 12 member 5 (Homo sapiens), Q9H2X9. KCC2 cells, thallium flux FluoZin-2 fluorescence. B-score of Tl+ flux slope (higher = more flux/activation; lower = inhibition) at 10 µM. 190,000 tested, 2.2% active;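 active = thallium flux slope and its plate-corrected score both differing from the plate sample mean at a set confidence after two filtering rounds, in either direction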;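 note: slope of fluorescence scaled to starting intensity during 10 to 20 s after thallium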
ROMK mod = ROMK potassium channel modulators, primary screen, cell-based, thallium flux, MLSMR library; ATP-sensitive inward rectifier potassium channel 1 (Homo sapiens), P48048; Tet-inducible ROMK, thallium flux fluorescence; actives lie on both sides; B-score at 10 µM; 130,000 tested, 2% active; AID 1918, 2009;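 active = signal ratio slope over the read window, or its plate-corrected B-score, at least 3 SD from the plate mean, either direction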;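 note: B-score of the F/F0 ratio slope over 7 to 12 s after thallium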
14-3-3 Bad inh = inhibitors of 14-3-3 zeta/Bad binding, primary screen, biochemical, TR-FRET, bovine 14-3-3 zeta | 220,000 tested, 0.71% active | TR-FRET 14-3-3zeta/Dy647-pBad peptide displacement, 1 h | 14-3-3 protein zeta/delta (Bos taurus), P63103 | inhibition, % at 21.7 µM;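 active = inhibition above about 70%, limit read from the data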
NCF1 inh = p47phox/p22phox peptide binding inhibitors, primary screen, biochemical, uHTS, NADPH oxidase regulatory subunit; AID 1274, 2008; Neutrophil cytosol factor 1 (Homo sapiens), P14598; inhibition, % at 24.7 µM; 220,000 tested, 0.53% active; fluorescence polarization, 2 h;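 active = inhibition above about 30%, limit read from the data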
Target sequence (P14598 whole entry, looked up): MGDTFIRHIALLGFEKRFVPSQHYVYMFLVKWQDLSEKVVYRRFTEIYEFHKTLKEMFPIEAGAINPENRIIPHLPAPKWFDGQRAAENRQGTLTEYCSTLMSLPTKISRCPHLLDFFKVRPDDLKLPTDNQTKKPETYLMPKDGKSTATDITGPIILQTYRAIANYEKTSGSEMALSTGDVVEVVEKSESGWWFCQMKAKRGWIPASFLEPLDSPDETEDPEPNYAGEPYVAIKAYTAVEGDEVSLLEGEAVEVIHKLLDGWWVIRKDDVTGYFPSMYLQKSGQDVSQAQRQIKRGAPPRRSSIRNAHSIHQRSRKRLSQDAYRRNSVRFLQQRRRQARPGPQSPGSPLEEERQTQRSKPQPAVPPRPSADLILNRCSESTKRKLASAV
RBBP9 inh = human RBBP9 inhibitors, primary screen, biochemical, fluorescence polarization, FP-Rh probe, HTS; Serine hydrolase RBBP9 (Homo sapiens), O75884; 220,000 tested, 0.2% active; inhibition, % at 7.94 µM; recombinant RBBP9;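 active = inhibition above the campaign mean of all tested compounds plus 3 SD, cut at about 14% in these data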
Target sequence (O75884 whole entry, looked up): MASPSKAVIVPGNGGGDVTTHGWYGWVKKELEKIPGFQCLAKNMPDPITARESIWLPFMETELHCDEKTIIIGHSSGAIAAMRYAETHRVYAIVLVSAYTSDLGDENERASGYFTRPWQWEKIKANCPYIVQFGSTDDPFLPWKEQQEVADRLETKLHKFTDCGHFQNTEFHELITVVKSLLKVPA
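system = RBBP9 protein | input = RBBP9 at 2.5 µM in dispensed solution, before mixing | measured by = fluorescence polarization (mP), excitation 525 nm, emission 598 nm | incubation = enzyme-compound preincubation 30 min, then probe labeling 45 min, 25 °C | buffer or medium = Tris-NaCl-Pluronic buffer, pH 8.0 | compound = single dose 7.94 µM | also added = FP-Rh probe, 375 nM dispensing solution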
Large screens that a line does not name were inactive; [ ] = remark or other dose.

CCc1c(C)c(C#N)c2[nH]c3ccccc3n2c1=S	NCF1 inh 30 (no result: WT yeast gro inh, ROMK mod)
CC(/C=C1\SC(=S)N(CCC(=O)Nc2nc(C)cs2)C1=O)=C\c1ccccc1	none (no result: WT yeast gro inh, ROMK mod)
CCOC(=O)c1ccc(NC(=O)COc2ccc(S(=O)(=O)NC(C)C)cc2)cc1	14-3-3 Bad inh 72 (no result: ROMK mod)
CCOc1ccc(NC(=S)NCCCc2ccccc2)cc1	WT yeast gro inh 69.8
CC(C)(C)c1ccccc1OCCOCCN1CCCCCC1	WT yeast gro inh 68
FC(F)(F)c1nc(=S)c2ccccc2[nH]1	Cl transport mod 32
OC(CNCc1ccc(-c2ccccc2)cc1)c1ccccc1 (stereo unspecified)	WT yeast gro inh 60
COc1cccc(OCCN2CCN(c3ncnc4c3cnn4-c3ccccc3)CC2)c1	WT yeast gro inh 59
CSc1nc(Cl)cc(Nc2ccc(O)cc2)n1	none
CCOC(=O)c1[nH]c(C)c(CC(C)C)c1C	none
COC(=O)C1CSC(C(=O)OC)N1C(=O)Nc1c(C)cccc1C (stereo unspecified)	none (no result: Cl transport mod, ROMK mod)
CCNC(=S)N1CCn2cccc2C1c1ccc(F)cc1 (stereo unspecified)	NCF1 inh 40.2
CCN(CCNCC(O)COCc1ccc(Cl)cc1)c1cccc(C)c1 (stereo unspecified)	WT yeast gro inh 62 (no result: ROMK mod)
Clc1ccc(Oc2cccc(/C=N/n3cnnc3)c2)cc1	WT yeast gro inh 67.8 (no result: ROMK mod)
COc1cccc2sc(NN)nc12	none
CCc1c(C)nc2c(OC)cccc2c1SCCC(=O)O	none (no result: ROMK mod)
O=C(CCc1nc(-c2ccccc2)no1)NCCc1ccccc1	WT yeast gro inh 62 (no result: ROMK mod)
COc1ccc(/C=N/Nc2nc(-c3ccc(Cl)cc3)cc(C(F)(F)F)n2)cc1OC	WT yeast gro inh 63 (no result: ROMK mod)
CC(=O)OCc1c(C(F)(F)F)nn(C)c1SCc1ccc(Cl)cc1	14-3-3 Bad inh 141[fluorescence artefact?]
Cc1ccc2cc3c(N)c(C(=O)N4CCOCC4)sc3nc2c1	none (no result: ROMK mod)
Cn1cc([N+](=O)[O-])c(C(=O)Nc2cc(Oc3cccnc3)cc([N+](=O)[O-])c2)n1	14-3-3 Bad inh 74.4
O=C(NCC1(c2ccccc2)CCCC1)C(=O)NCC1(c2ccccc2)CCCC1	none
C=CCN1C=CC(=O)CC1	none (no result: WT yeast gro inh, ROMK mod, RBBP9 inh)
COc1cccc(C(=O)N(c2ccc(C)cc2)C2C=CS(=O)(=O)C2)c1 (stereo unspecified)	none
O=C(c1ccc2c(c1)OCCO2)N1CCCC(CNS(=O)(=O)c2cccs2)C1 (stereo unspecified)	none (no result: ROMK mod)
COc1ccccc1Cn1c(-c2ccccc2OC)nc2ccccc21	WT yeast gro inh 72 (no result: Cl transport mod)
COc1ccc(Cn2c(=S)[nH]c3ccsc3c2=O)cc1	Cl transport mod 26
CCCN(CC1CCCO1)C(=O)CCc1nnc(-c2cc(C)on2)o1 (stereo unspecified)	none
Cc1cccc(/C=C/C(=O)c2cc(Br)ccc(=O)c2O)c1	Cl transport mod 11
Fc1ccc2nc(Nc3nc4c(F)cccc4s3)sc2c1	Cl transport mod 38 (no result: ROMK mod)
COCCNC(=O)c1onc(CSc2ccc(F)c(F)c2)c1C(=O)O	14-3-3 Bad inh 77
CCCCCCc1cc2cc(S(=O)(=O)c3ccc(Cl)cc3)c(=O)oc2cc1O	WT yeast gro inh 88
COc1cccc(CC(=O)Nc2ccccc2C(=O)N2CCOCC2)c1	none
CC(=O)c1ccc(N=c2scc(C)n2C(C)C)cc1	none
CCN(CC)C(=O)CSc1nnc(CSc2ncccn2)n1C	none (no result: WT yeast gro inh, ROMK mod)
CCCCOc1ccc(C2C(=O)N(C3CCCCC3)CC(=O)N2CC2CCCO2)cc1 (stereo unspecified)	none (no result: ROMK mod)
O=C(COc1ccccc1)NC(=S)Nc1cccc([N+](=O)[O-])c1	Cl transport mod 43
Cc1ccc([N+](=O)[O-])cc1S(=O)(=O)Nc1ccccn1	none
CCCn1c(SC(C(=O)Nc2cc(C)ccc2OC)c2ccccc2)nc2ccccc2c1=O (stereo unspecified)	Cl transport mod 14 (no result: ROMK mod)
CCOC(=O)Cc1cc(=O)n2[nH]c(-c3ccc(Cl)cc3)cc2n1	none
CCOC(=O)C1CCCN(Cc2ccccc2Cl)C1 (stereo unspecified)	14-3-3 Bad inh 71 (no result: Cl transport mod)
Cc1n[nH]c(C)c1N1C(=O)c2cccc3c(N4CCCCCC4)ccc(c23)C1=O	none (no result: ROMK mod)
Clc1ccccc1CN1CCN(/N=C/c2ccncc2)CC1	none
Cc1ccc(C)c(S(=O)(=O)N/N=C/c2ccc(N3CCOCC3)cc2)c1	none (no result: WT yeast gro inh, ROMK mod)
Cc1ccc(S(=O)(=O)NN=C2C3CC4CC(C3)CC2C4)cc1[N+](=O)[O-]	none (no result: ROMK mod)
CCOC(=O)c1c(C)[nH]c(=S)c(C#N)c1-c1ccc(Cl)cc1	Cl transport mod 10.7
O=C(CCN1C(=O)/C(=C/c2ccc3c(c2)OCO3)SC1=S)NNC(=O)c1cccnc1	14-3-3 Bad inh 71
COc1ccc(N2C(=O)C(CC(N)=O)N(NC(=O)CCc3ccccc3)C2=O)cc1 (stereo unspecified)	none
COc1cccc2c1NC(C(=O)O)C1CC=CC21 (stereo unspecified)	none (no result: ROMK mod)
O=c1[nH]c2ccccc2c(O)c1-[n+]1ccccc1	none (no result: WT yeast gro inh)
CC1(C)Cc2c(sc3[nH]c(=S)n(Cc4ccccc4)c(=O)c23)CO1	Cl transport mod 81 (no result: ROMK mod)
CC(C)(C)c1ccc(SCCc2ccccn2)cc1	none (no result: WT yeast gro inh, ROMK mod)
CC(C)C(NS(=O)(=O)c1cccc2nsnc12)C(=O)Nc1nc2ccc(Cl)cc2s1 (stereo unspecified)	WT yeast gro inh 62 (no result: ROMK mod)
CCOC(=O)CN1C(=O)c2ccccc2C1=O	none
COc1ccc(NS(=O)(=O)c2ccc(NC(=O)c3ccc(CN4CCOCC4)cc3)cc2)cc1	none
Cc1nn(-c2ccccc2)c(Cl)c1CN(C(=O)CCl)c1cccc2ccccc12	none
CCN1CC=C2C(C#N)=C(N)C(C#N)(C#N)[C@H](c3cccc(OC)c3OC)[C@H]2C1	none (no result: ROMK mod, 14-3-3 Bad inh, NCF1 inh)
CCN(Cc1ccncc1)Cc1cn[nH]c1-c1ccc(OC)cc1F	none
O=c1oc2ccccc2c(O)c1/C=C1\C=Nc2ccccc21	NCF1 inh 45.9 (no result: ROMK mod)
CSCc1cc(N2CCOCC2)nc(SCc2ccc(Cl)c(Cl)c2)n1	WT yeast gro inh 62.2 (no result: ROMK mod)
CCN1CCN(Cc2ccc(NC(=O)c3cc(NC(=O)C(=O)c4c[nH]c5ccccc45)cc(OC)c3)cc2C(F)(F)F)CC1	NCF1 inh 37 (no result: WT yeast gro inh, ROMK mod, RBBP9 inh)
O=C(/C=C/c1ccc2c(c1)OCCCO2)c1ccccc1O	WT yeast gro inh 67 (no result: ROMK mod)
